Rows were chosen to be rich in hits. Some 3.7% of all compounds tested hit in one or more screens of this group.
KCNK3 block = human KCNK3 channel inhibition, primary screen; O14649; CHO-KCNK3 thallium flux, FluxOR fluorescence; active compounds read low; B-score at 10 µM; actives 0.84% (n = 340,000); AID 602410;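 active means B-score under library mean minus 4 SD, starting fluorescence ratio at most library mean plus 5 SD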;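 further: more negative B-score means stronger inhibition of thallium flux through KCNK3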
KCNK9 block = blocks the human KCNK9 two-pore domain potassium channel. HEK293 KCNK9, FluxOR thallium flux fluorescence; active compounds read low. Q9NPC2. B-score at 10 µM. actives 1.2% (n = 310,000). AID 488922;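 active means ratio B-score over 3 SD below the library mean, with starting fluorescence within 5 SD of its mean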;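 further: negative B-score means less thallium flux so channel inhibition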
hERG protect = shields human hERG channel from block by proarrhythmic agents; Q12809; CHO-hERG, FluxOR thallium flux, dofetilide IC70 present; activation (rescue from dofetilide block), less the hit threshold, % at 10 µM; actives 0.51% (n = 310,000); AID 1511;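 active means activation above the mean of controls blocked by dofetilide plus 5 SD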;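 further: thallium influx through hERG after potassium depolarization seen as dye fluorescence rise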
KCNQ1 pot = human KCNQ1 channel potentiation or activation; actives 0.35% (n = 310,000); B-score at 10 µM; AID 2648; CHO-K1 KCNQ1, thallium flux FluxOR fluorescence; active compounds read high;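 active means fluorescence ratio B-score, a plate-corrected score, at least three library SD, with initial intensity B-score within 5 SD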
Target sequence (P51787 whole entry, looked up): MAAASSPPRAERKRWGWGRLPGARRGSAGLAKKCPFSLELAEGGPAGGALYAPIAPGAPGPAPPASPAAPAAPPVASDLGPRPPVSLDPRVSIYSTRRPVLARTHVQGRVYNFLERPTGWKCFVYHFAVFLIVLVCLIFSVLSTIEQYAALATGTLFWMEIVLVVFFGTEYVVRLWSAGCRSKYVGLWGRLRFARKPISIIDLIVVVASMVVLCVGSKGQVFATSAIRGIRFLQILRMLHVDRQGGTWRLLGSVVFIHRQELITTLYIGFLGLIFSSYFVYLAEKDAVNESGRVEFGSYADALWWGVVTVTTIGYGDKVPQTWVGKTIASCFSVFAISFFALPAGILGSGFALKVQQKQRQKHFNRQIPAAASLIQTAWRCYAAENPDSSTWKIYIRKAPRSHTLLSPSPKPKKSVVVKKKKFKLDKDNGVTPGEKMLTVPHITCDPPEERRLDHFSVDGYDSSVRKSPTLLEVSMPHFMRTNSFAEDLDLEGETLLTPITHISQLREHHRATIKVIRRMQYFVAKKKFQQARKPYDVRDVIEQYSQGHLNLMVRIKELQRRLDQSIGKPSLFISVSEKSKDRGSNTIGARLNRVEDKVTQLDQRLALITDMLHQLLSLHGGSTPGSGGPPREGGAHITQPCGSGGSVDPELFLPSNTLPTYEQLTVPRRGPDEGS
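assay system = KCNQ1-transfected CHO-K1 cells | medium = assay buffer with matched DMSO | probe or stimulus = depolarizing K+/Tl+ stimulus, K2SO4 and Tl2SO4 each 12.5 mM in 5x stock | dosing = single dose | incubation = dye 90 min, compound 20 min, room temperature | detection = kinetic FluxOR fluorescence, 10 s baseline plus 110 s post-stimulus | evaluation = ratio B score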
KCNQ1 inh = inhibitors of human KCNQ1 potassium channel; P51787; CHO-K1 KCNQ1, FluxOR thallium flux fluorescence; active compounds read high; B-score at 10 µM; actives 1.3% (n = 310,000);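 active means compounds whose thallium flux B-score, printed positive for inhibition, exceeds three library SD while starting fluorescence stays within three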;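 further: channel opened by potassium depolarization with thallium stimulus after 20 min compound exposure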
Kir21 inh = inhibitors of mouse Kir2.1 inward-rectifier potassium channel; HEK293-Kir2.1, FluxOR thallium flux fluorescence; active compounds read low; B-score at 10 µM; actives 0.85% (n = 310,000); AID 1672;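 active means fluorescence ratio B-score at or below minus 3 SD of library scores, with starting-brightness B-score within 2 SD, cut at about -4.2 in these data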;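 further: channel flux triggered by added potassium and thallium sulfate stimulus; B-score of peak minus minimum fluorescence over baseline after thallium stimulus; more negative B-score means stronger Kir2.1 block with less thallium influx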
KCNK9 block conf = confirmation of human KCNK9 potassium channel inhibitors | shares compounds with KCNK9 block | HEK293 KCNK9 cells, FluxOR thallium flux fluorescence | inhibition, % at 10 µM | actives 43% (n = 4,900) | AID 492992;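 active means thallium signal inhibited by more than 5 SD of the compound-free buffer control wells, on both duplicate plates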;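 further: 0% = assay buffer control wells without compound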
Kir21 sel = selectivity of KCNK9 modulators against mouse Kir2.1 | actives 4% (n = 4,900) | Kir2.1 cells, FluxOR thallium flux fluorescence | inhibition, % at 10 µM | shares compounds with KCNK9 block;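 active means thallium signal drop more than 5 SD beyond the mean of the no-compound control wells, seen in both duplicate plates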;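 further: signal is fluorescence rise after thallium addition divided by baseline fluorescence; plate controls were assay buffer only for no effect and full block by chlorpromazine control for full effect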
KCNK9 uninduced = second check of KCNK9 modulator effects in non-induced HEK293 cells | FluxOR thallium flux | inhibition, % at 10 µM | actives 40% (n = 4,900) | AID 492997 | shares compounds with KCNK9 block;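 active means thallium signal drop beyond 5 SD of the untreated control mean, on both duplicate plates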;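 further: plate controls were buffer only IC0 wells for no effect and SID17386958 at its maximal inhibitory level for full effect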
* hit, by the source's call; i = inactive; / = no result shown.

SMILES	KCNK3 block	KCNK9 block	hERG protect	KCNQ1 pot	KCNQ1 inh	Kir21 inh	KCNK9 block conf	Kir21 sel	KCNK9 uninduced
CCCCN(CCCC)c1ccc(C(=O)c2ccccc2C(=O)O)c(O)c1	i	i	-26	18*	i	1.1	i	i	i
COc1cc2c(cc1OC)CN(C(=O)c1ccc(-c3ccccc3)cc1)CC2	i	i	-14	i	i	-0.18	/	/	/
COc1ccc(NC(=O)CSCC(=O)N(C)CC(=O)Nc2ccc(Cl)c(C(F)(F)F)c2)cc1	i	i	-14	i	i	-1.2	/	/	/
COc1cc(SC#N)ccc1N=Cc1c(C)[nH]n(-c2ccc(C)c(C)c2)c1=O	i	i	-4	i	i	0.89	i	i	i
Cc1nn(-c2ccccc2)c(Cl)c1/C=N/Nc1ccc(S(=O)(=O)Nc2ccccc2C(=O)O)cc1[N+](=O)[O-]	i	i	-11	i	i	1.8	i	i	i
COc1ccc(/C=C/c2nc(N)nc(-c3ccccc3O)n2)cc1OC	i	i	-12	i	i	0	/	/	/
O=C(Nc1ccccc1)C(=O)Nc1ccccn1	i	i	-8	i	i	-0.31	/	/	/
CC(C)Nc1nc(NC(C)C)nc(SCCOC(=O)Nc2ccc(Cl)cc2Cl)n1	i	i	-9	i	i	-0.18	i	i	i
CNS(=O)(=O)c1cccc(C(=O)OCC(=O)NC2CCCC(C)C2C)c1 (stereo not given)	i	/	/	/	/	/	/	/	/
CCn1c(COC(=O)CNC(=O)c2ccccc2F)nc2cc(S(=O)(=O)N(C)C)ccc21	i	i	-18	i	i	2.1	/	/	/
CCN(CC)S(=O)(=O)c1ccc(N2CCOCC2)c(NC(=O)c2cc3ccccc3oc2=O)c1	i	-12*	-1	i	i	0.42	55%*	i	i
COc1cccc(CNc2ccc(N3CCC(C)CC3)cc2)c1OC	i	i	-3	i	i	-2.5	i	i	i
Cc1ccc2cccc(N=Cc3c(C)[nH]n(-c4ccccc4)c3=O)c2n1	i	-10*	-2	i	i	-0.02	47%*	i	i
N#Cc1cc(-c2ccc(Cl)cc2)cn(Cc2c(Cl)cccc2Cl)c1=O	i	i	-9	i	i	-0.15	/	/	/
CC(C)C(=O)Nc1ccc(NC(=O)c2ccco2)cn1	i	i	-6	i	i	0.69	/	/	/
CCCCn1cnc2c(c(-c3ccccc3)c(-c3ccccc3)n2Cc2ccco2)c1=N	i	-13*	-26	i	10*	-10	44%*	i	i
CCCCN1Cc2c(nc3cc(-c4ccco4)[nH]n3c2=O)C1=O	i	i	-5	i	i	0.81	/	/	/
Cc1cc(C(=O)CSc2nc(N)cc(N)n2)c(C)n1CC1CCCO1 (stereo not given)	i	/	/	/	/	/	/	/	/
CC(=O)c1ccc(-c2nnc(CCC(=O)N(C)Cc3cccc4cnccc34)o2)s1	i	i	-14	i	i	0.38	/	/	/
COc1ccccc1C(CNC(=O)c1cccc(NS(=O)(=O)c2ccc(C)c(F)c2)c1)N1CCCC1 (stereo not given)	i	i	-15	i	i	-0.39	/	/	/
COC(=O)c1ccccc1NC(=O)C1CCCN(S(=O)(=O)c2ccccc2)C1 (stereo not given)	i	i	-9	i	i	-0.4	i	i	i
Cc1ccc(/C=N/NC(=O)c2ccccc2OCc2ccc(F)cc2)o1	i	i	-6	i	i	2.2	/	/	/
CC1Cc2ccccc2N1C(=O)C1CCCN(S(=O)(=O)c2cccc3nsnc23)C1 (stereo not given)	i	i	-10	i	i	1.5	i	i	i
Cc1cccc(-n2c(Cc3ccccc3)nnc2SCc2ccc([N+](=O)[O-])cc2)c1	i	-14*	-9	i	i	-2.2	i	i	41%*
CCOC(=O)c1[nH]c(C)c(C(=O)N2CCN(c3ccc(OC)cc3)CC2)c1C	i	i	-6	i	i	-0.71	/	/	/
SMILES	KCNK3 block	KCNK9 block	hERG protect	KCNQ1 pot	KCNQ1 inh	Kir21 inh	KCNK9 block conf	Kir21 sel	KCNK9 uninduced
Cc1cc2c(cc1S(=O)(=O)CCC(=O)N(C)Cc1ccccc1)OCC(=O)N2	i	i	-12	i	i	-1.1	/	/	/
O=S(=O)(NCC(O)c1ccccc1)c1cc(Cl)sc1Cl (stereo not given)	i	i	-12	i	i	-3	/	/	/
CCOc1ccc(CNC(=O)CCS(=O)(=O)c2ccc3c(c2)NC(=O)CO3)cc1OC	i	i	-7	i	i	1.4	/	/	/
COc1ccc(OC)c(S(=O)(=O)NCC(c2cccs2)N2CCc3ccccc3C2)c1 (stereo not given)	i	-9.1*	-8	i	i	-1.2	i	i	i
Cc1ccc(F)c(Cn2cnc3c(cnn3C(C)(C)C)c2=O)c1Cl	i	/	/	/	/	/	/	/	/
CN(C)Cc1ccccc1Sc1ccccc1Br	i	i	-4	i	i	-0.4	/	/	/
CCn1c(C(=O)N2CCc3ccccc3C2)cc2sccc21	i	i	-11	i	i	-0.23	i	i	i
COc1ccccc1NC(=O)C12CC3CC(C1)CC(c1ccc(C)cc1)(C3)C2	i	i	-12	i	i	-0.64	i	i	i
CCCCCc1ccc(OCCOCCn2c[n+](C)c3ccccc32)c(CCCCC)c1	i	-8.4*	-29	i	7*	-15	53%*	61%*	i
CCOC(=O)C1=C(C)N=C2SC(C)C(=O)N2C1c1ccc(OC(C)=O)c(OC)c1 (stereo not given)	i	-15*	-7	i	i	-2.3	63%*	i	34%*
CCCCC(=O)NCCc1cc2c(OC)ccc(OC)c2[nH]c1=O	i	i	-10	i	i	-1.1	i	i	i
O=C(Nc1ccc(N2CCCCCC2)cc1)c1ccc[nH]1	i	/	/	/	/	/	/	/	/

Assay outcomes (PubChem BioAssay)
